Source: ChEMBL document CHEMBL3994591, “Novel ferulic amide derivatives with tertiary amine side chain as acetylcholinesterase and butyrylcholinesterase inhibitors: The influence of carbon spacer length, alkylamine and aromatic group” (Eur J Med Chem, 2017)

Assays:
Homo sapiens = organism: Homo sapiens; test: Selectivity index, ratio of IC50 for butyrylcholinesterase (unknown origin) to IC50 for acetylcholinesterase (unknown origin)
Cholinesterase = Cholinesterase (Homo sapiens, UniProt P06276); test: Inhibition of butyrylcholinesterase (unknown origin) using butyrylthiocholine iodide as substrate after 25 mins by Ellmann method
Chain of Cholinesterase (P06276 whole entry): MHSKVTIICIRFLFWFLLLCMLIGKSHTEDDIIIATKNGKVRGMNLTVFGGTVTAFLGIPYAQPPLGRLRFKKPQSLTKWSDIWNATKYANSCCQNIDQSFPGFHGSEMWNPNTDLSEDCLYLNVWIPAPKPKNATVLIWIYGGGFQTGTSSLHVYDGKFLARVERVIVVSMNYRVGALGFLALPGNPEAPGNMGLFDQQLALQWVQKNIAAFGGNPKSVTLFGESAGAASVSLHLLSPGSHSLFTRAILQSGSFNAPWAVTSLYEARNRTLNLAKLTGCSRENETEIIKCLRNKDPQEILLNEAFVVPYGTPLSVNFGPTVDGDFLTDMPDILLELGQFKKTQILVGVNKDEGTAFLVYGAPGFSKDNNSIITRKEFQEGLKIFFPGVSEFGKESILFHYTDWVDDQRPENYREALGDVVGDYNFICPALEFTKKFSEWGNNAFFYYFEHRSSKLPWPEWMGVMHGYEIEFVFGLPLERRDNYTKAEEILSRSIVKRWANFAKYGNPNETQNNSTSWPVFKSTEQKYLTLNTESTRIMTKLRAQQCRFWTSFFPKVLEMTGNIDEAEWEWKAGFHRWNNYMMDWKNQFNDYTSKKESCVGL
Method in brief: (§1)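 Modified Ellman assay, triplicate. Compounds dissolved in Tween 80, diluted with water to five concentrations. Mix: enzyme […], substrate (acetylthiocholine iodide or butyrylthiocholine iodide) and test compound in phosphoric acid buffer, pH 8.0, 0.1 mol/L. Incubated 25 min at 30 °C, then terminated. IC50 reported as mean ± SD of three experiments.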

[1] = Octanol-water partition coefficient, log P of the compound at pH 7.4 by shake flask method; assay type: physicochemical
Method in brief: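 Shake flask partition between octanol and PBS (pH 7.4). Mixture shaken at 37 °C overnight, then centrifuged at 2000 rpm for 20 min. Phases analysed by C18 HPLC with methanol-0.1% TEA (85:15, v/v) at 1.0 mL/min and 32 °C, detection at 322 nm. Run in triplicate, log P calculated.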

Acetylcholinesterase = Acetylcholinesterase (Homo sapiens, UniProt P22303); test: Inhibition of acetylcholinesterase (unknown origin) using acetylthiocholine iodide as substrate after 25 mins by Ellmann method; method in brief: as §1
Chain of Acetylcholinesterase (P22303 whole entry): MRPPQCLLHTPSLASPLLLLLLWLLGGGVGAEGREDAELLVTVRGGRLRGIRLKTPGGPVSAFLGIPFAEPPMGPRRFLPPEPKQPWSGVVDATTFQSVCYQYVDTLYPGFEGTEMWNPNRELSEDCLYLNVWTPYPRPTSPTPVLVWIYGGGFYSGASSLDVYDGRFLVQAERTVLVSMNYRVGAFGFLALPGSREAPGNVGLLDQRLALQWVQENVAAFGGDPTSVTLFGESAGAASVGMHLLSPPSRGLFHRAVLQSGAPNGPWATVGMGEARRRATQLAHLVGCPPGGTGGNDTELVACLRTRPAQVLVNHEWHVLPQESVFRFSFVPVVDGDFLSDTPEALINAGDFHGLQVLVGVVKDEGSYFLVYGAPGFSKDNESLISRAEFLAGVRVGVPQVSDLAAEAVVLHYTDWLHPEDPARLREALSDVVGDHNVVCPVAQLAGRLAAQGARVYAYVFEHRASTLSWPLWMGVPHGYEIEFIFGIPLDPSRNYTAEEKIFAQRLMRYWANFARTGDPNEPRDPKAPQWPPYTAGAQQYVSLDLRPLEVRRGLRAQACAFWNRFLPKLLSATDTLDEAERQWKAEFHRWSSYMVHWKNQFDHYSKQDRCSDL

[2] = Inhibition of carboxylesterase (unknown origin) using 4-nitrophenyl acetate as substrate by UV-Vis spectrophotometer; design: species or system Homo sapiens
Method in brief: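 Read-out was 4-nitrophenol released by CaE hydrolysis of 1.0 mmol/L 4-nitrophenyl acetate, measured at 405 nm. Reactions ran in 100 mmol/L potassium phosphate buffer, pH 8.0, at 25 °C. CaE activity was taken as proportional to 4-nitrophenol concentration.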

COc1cc(/C=C/C(=O)Nc2ccccc2)ccc1OCCN1CCCCC1
Ratio IC50 (Homo sapiens): 0.12
IC50 (Cholinesterase): 2.34 µM
logD [1]: 1.56
IC50 (Acetylcholinesterase): 19.4 µM
IC50 [2]: > 500 µM

COc1cc(/C=C/C(=O)Nc2ccccc2)ccc1OCCCN1CCCCC1
Ratio IC50 (Homo sapiens): 0.33
IC50 (Cholinesterase): 4.78 µM
logD [1]: 1.58
IC50 (Acetylcholinesterase): 14.5 µM
IC50 [2]: > 500 µM

COc1cc(/C=C/C(=O)Nc2ccccc2)ccc1OCCCCCCCCCCN1CCCCC1
Ratio IC50 (Homo sapiens): 0.44
IC50 (Cholinesterase): 4.84 µM
logD [1]: 1.83
IC50 (Acetylcholinesterase): 11.1 µM
IC50 [2]: > 500 µM

CCN(CC)CCCCCOc1ccc(/C=C/C(=O)Nc2ccccc2)cc1OC
Ratio IC50 (Homo sapiens): 1.17
IC50 (Cholinesterase): 22.1 µM
logD [1]: 1.63
IC50 (Acetylcholinesterase): 19 µM
IC50 [2]: > 500 µM

COc1cc(/C=C/C(=O)O)ccc1OCCCCCCN1CCCC1
Ratio IC50 (Homo sapiens): 4.1
IC50 (Cholinesterase): 287 µM
logD [1]: 1.29
IC50 (Acetylcholinesterase): 69.9 µM
IC50 [2]: > 500 µM

COc1cc(/C=C/C(=O)Nc2ccccc2)ccc1OCCCCCN1CCCCC1
Ratio IC50 (Homo sapiens): 1.23
IC50 (Cholinesterase): 5.9 µM
logD [1]: 1.65
IC50 (Acetylcholinesterase): 4.8 µM
IC50 [2]: > 500 µM

CCN(CC)CCCCCCCCOc1ccc(/C=C/C(=O)O)cc1OC
Ratio IC50 (Homo sapiens): 95.1
IC50 (Cholinesterase): 302 µM
logD [1]: 1.51
IC50 (Acetylcholinesterase): 3.18 µM
IC50 [2]: > 500 µM

CCN(CC)CCCCCCCCOc1ccc(/C=C/C(=O)Nc2ccccc2)cc1OC
Ratio IC50 (Homo sapiens): 2.93
IC50 (Cholinesterase): 3.98 µM
logD [1]: 1.75
IC50 (Acetylcholinesterase): 1.36 µM
IC50 [2]: > 500 µM

COc1cc(/C=C/C(=O)Nc2ccccc2)ccc1OCCCCCN1CCCC1
Ratio IC50 (Homo sapiens): 0.77
IC50 (Cholinesterase): 4.78 µM
logD [1]: 1.64
IC50 (Acetylcholinesterase): 6.21 µM
IC50 [2]: > 500 µM

CCOC(=O)/C=C/c1ccc(OCCCCCCN2CCCC2)c(OC)c1
Ratio IC50 (Homo sapiens): 74.6
IC50 (Cholinesterase): 377 µM
logD [1]: 1.82
IC50 (Acetylcholinesterase): 5.05 µM
IC50 [2]: > 500 µM

COc1cc(/C=C/C(=O)O)ccc1OCCCCCCN1CCCCC1
Ratio IC50 (Homo sapiens): 3.2
IC50 (Cholinesterase): 146 µM
logD [1]: 1.32
IC50 (Acetylcholinesterase): 45.6 µM
IC50 [2]: > 500 µM

COc1cc(/C=C/C(=O)Nc2ccccc2)ccc1OCCCCN1CCCCC1
Ratio IC50 (Homo sapiens): 0.8
IC50 (Cholinesterase): 5.69 µM
logD [1]: 1.61
IC50 (Acetylcholinesterase): 7.14 µM
IC50 [2]: > 500 µM

CCN(CC)CCCCOc1ccc(/C=C/C(=O)Nc2ccccc2)cc1OC
Ratio IC50 (Homo sapiens): 0.6
IC50 (Cholinesterase): 25.1 µM
logD [1]: 1.59
IC50 (Acetylcholinesterase): 41.6 µM
IC50 [2]: > 500 µM

COc1cc(/C=C/C(=O)Nc2ccccc2)ccc1OCCCCN(C)C
Ratio IC50 (Homo sapiens): 0.26
IC50 (Cholinesterase): 25.9 µM
logD [1]: 1.57
IC50 (Acetylcholinesterase): 100 µM
IC50 [2]: > 500 µM

CCN(CC)CCOc1ccc(/C=C/C(=O)Nc2ccccc2)cc1OC
Ratio IC50 (Homo sapiens): 0.28
IC50 (Cholinesterase): 11.5 µM
logD [1]: 1.53
IC50 (Acetylcholinesterase): 41.1 µM
IC50 [2]: > 500 µM

COc1cc(/C=C/C(=O)Nc2ccccc2)ccc1OCCCCCN(C)C
Ratio IC50 (Homo sapiens): 0.37
IC50 (Cholinesterase): 12.1 µM
logD [1]: 1.61
IC50 (Acetylcholinesterase): 33 µM
IC50 [2]: > 500 µM

COc1cc(/C=C/C(=O)Nc2ccccc2)ccc1OCCCCCCCCN1CCCCC1
Ratio IC50 (Homo sapiens): 1.32
IC50 (Cholinesterase): 5.45 µM
logD [1]: 1.79
IC50 (Acetylcholinesterase): 4.12 µM
IC50 [2]: > 500 µM

CCOC(=O)/C=C/c1ccc(OCCCCCCN2CCCCC2)c(OC)c1
Ratio IC50 (Homo sapiens): 15.8
IC50 (Cholinesterase): 41.8 µM
logD [1]: 1.81
IC50 (Acetylcholinesterase): 2.65 µM
IC50 [2]: > 500 µM

CCOC(=O)/C=C/c1ccc(OCCCCCCCCN(CC)CC)c(OC)c1
Ratio IC50 (Homo sapiens): 8.37
IC50 (Cholinesterase): 13 µM
logD [1]: 1.98
IC50 (Acetylcholinesterase): 1.56 µM
IC50 [2]: > 500 µM

COc1cc(/C=C/C(=O)Nc2ccccc2)ccc1OCCCCCCCCN1CCCC1
Ratio IC50 (Homo sapiens): 1.38
IC50 (Cholinesterase): 4.03 µM
logD [1]: 1.78
IC50 (Acetylcholinesterase): 2.91 µM
IC50 [2]: > 500 µM

CCN(CC)CCCCCCOc1ccc(/C=C/C(=O)O)cc1OC
Ratio IC50 (Homo sapiens): 98.6
IC50 (Cholinesterase): 263 µM
logD [1]: 1.29
IC50 (Acetylcholinesterase): 2.67 µM
IC50 [2]: > 500 µM

COc1cc(/C=C/C(=O)Nc2ccccc2)ccc1OCCCCCCCCCCN1CCCC1
Ratio IC50 (Homo sapiens): 0.22
IC50 (Cholinesterase): 2.99 µM
logD [1]: 1.86
IC50 (Acetylcholinesterase): 13.5 µM
IC50 [2]: > 500 µM

CCN(CC)CCCCCCOc1ccc(/C=C/C(=O)Nc2ccccc2)cc1OC
Ratio IC50 (Homo sapiens): 2.66
IC50 (Cholinesterase): 4.86 µM
logD [1]: 1.7
IC50 (Acetylcholinesterase): 1.83 µM
IC50 [2]: > 500 µM

CCN(CC)CCCCCCCCCCOc1ccc(/C=C/C(=O)Nc2ccccc2)cc1OC
Ratio IC50 (Homo sapiens): 0.57
IC50 (Cholinesterase): 8.47 µM
logD [1]: 1.83
IC50 (Acetylcholinesterase): 14.9 µM
IC50 [2]: > 500 µM

COc1cc(/C=C/C(=O)Nc2ccccc2)ccc1OCCCN1CCCC1
Ratio IC50 (Homo sapiens): 0.38
IC50 (Cholinesterase): 14.2 µM
logD [1]: 1.57
IC50 (Acetylcholinesterase): 37.1 µM
IC50 [2]: > 500 µM

COc1cc(/C=C/C(=O)Nc2ccccc2)ccc1OCCCN(C)C
Ratio IC50 (Homo sapiens): 0.59
IC50 (Cholinesterase): 20 µM
logD [1]: 1.55
IC50 (Acetylcholinesterase): 33.9 µM
IC50 [2]: > 500 µM

COc1cc(/C=C/C(=O)Nc2ccccc2)ccc1OCCCCCCN(C)C
Ratio IC50 (Homo sapiens): 0.8
IC50 (Cholinesterase): 6.72 µM
logD [1]: 1.69
IC50 (Acetylcholinesterase): 8.4 µM
IC50 [2]: > 500 µM

CCN(C)C(=O)Oc1cccc([C@H](C)N(C)C)c1 [RIVASTIGMINE]
logD [1]: 1.68
IC50 [2]: 31.1 µM

COc1cc(/C=C/C(=O)Nc2ccccc2)ccc1OCCCCN1CCCC1
Ratio IC50 (Homo sapiens): 0.16
IC50 (Cholinesterase): 3.83 µM
logD [1]: 1.6
IC50 (Acetylcholinesterase): 24.4 µM
IC50 [2]: > 500 µM

COc1cc(/C=C/C(=O)Nc2ccccc2)ccc1OCCN(C)C
Ratio IC50 (Homo sapiens): 1
IC50 (Cholinesterase): 23.3 µM
logD [1]: 1.5
IC50 (Acetylcholinesterase): 23.2 µM
IC50 [2]: > 500 µM

COc1cc(/C=C/C(=O)Nc2ccccc2)ccc1OCCCCCCCCCCN(C)C
Ratio IC50 (Homo sapiens): 2.07
IC50 (Cholinesterase): 20.6 µM
logD [1]: 1.8
IC50 (Acetylcholinesterase): 9.93 µM
IC50 [2]: > 500 µM

COc1cc(/C=C/C(=O)Nc2ccccc2)ccc1OCCCCCCCCN(C)C
Ratio IC50 (Homo sapiens): 1.16
IC50 (Cholinesterase): 10.4 µM
logD [1]: 1.74
IC50 (Acetylcholinesterase): 8.95 µM
IC50 [2]: > 500 µM

COc1cc(/C=C/C(=O)Nc2ccccc2)ccc1O
IC50 (Cholinesterase): > 500 µM
logD [1]: 1.42
IC50 (Acetylcholinesterase): > 500 µM
IC50 [2]: > 500 µM

CCOC(=O)/C=C/c1ccc(OCCCCCCN(CC)CC)c(OC)c1
Ratio IC50 (Homo sapiens): 5.87
IC50 (Cholinesterase): 11.4 µM
logD [1]: 1.8
IC50 (Acetylcholinesterase): 1.94 µM
IC50 [2]: > 500 µM

COc1cc(/C=C/C(=O)Nc2ccccc2)ccc1OCCN1CCCC1
Ratio IC50 (Homo sapiens): 0.36
IC50 (Cholinesterase): 12.7 µM
logD [1]: 1.54
IC50 (Acetylcholinesterase): 35.1 µM
IC50 [2]: > 500 µM

CCN(CC)CCCOc1ccc(/C=C/C(=O)Nc2ccccc2)cc1OC
Ratio IC50 (Homo sapiens): 0.71
IC50 (Cholinesterase): 16.9 µM
logD [1]: 1.57
IC50 (Acetylcholinesterase): 23.7 µM
IC50 [2]: > 500 µM
